Several values for one entry are separate records, joined by “and”; a condition that tells them apart may be missing. Identical values can stand only once.
Tested on: Fibroblast
Assay: Multiplex assay against human fibroblast
Type: toxicity, cell-based
Settings: number of replicates 2
In short: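 Four dyes were applied at seeding to live cells: Hoechst33342, BioTracker Green Microtubule Cytoskeleton Dye, MitoTracker Red and Annexin V Alexa Fluor 680. Imaging after compound addition used a CQ1 microscope at 37°C and 5% CO2. CellPathfinder machine-learning gating then sorted cells into Hoechst high-intensity objects or normal cells, normal cells into healthy, pyknosed or fragmented nuclei, and pyknosed cells into mitotic or apoptotic, with tubulin, mitochondrial-mass and membrane-permeability phenotypes given as per cents of healthy-nucleus cells.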

[1] = 12 h, 1 µM, compound concentration 1 uM
[2] = 12 h, 10 µM, compound concentration 10 uM
[3] = 24 h, 1 µM, compound concentration 1 uM
[4] = 24 h, 10 µM, compound concentration 10 uM
[5] = 48 h, 1 µM, compound concentration 1 uM
[6] = 48 h, 10 µM, compound concentration 10 uM

COc1ccncc1C(=O)NC(=O)Nc1ccc(-c2ccccc2)c(C(F)(F)F)c1
Population Apoptotic (%) [1]: 43% and 32% | Population Fragmented Nuclei (%) [1]: 7% and 12% | Population Healthy Nuclei (%) [1]: 73% and 71% | Population Hoechst High Intensity Objects (%) [1]: 0% | Population Membrane Permeable-Phenotype (%) [1]: 5% and 3% | Population Mitochondria Different-Phenotype (%) [1]: 1% and 2% | Population Mitotic Cells (%) [1]: 56% and 67% | Population Normal (%) [1]: 99% and 100% | Population Pyknosed Nuclei (%) [1]: 19% and 15% | Population Tubulin-Different-Phenotype (%) [1]: 6% and 5% | Total Cell Count [1]: 158 and 217 | Population Apoptotic (%) [2]: 38% and 50% | Population Fragmented Nuclei (%) [2]: 8% and 16% | Population Healthy Nuclei (%) [2]: 69% | Population Hoechst High Intensity Objects (%) [2]: 0% | Population Membrane Permeable-Phenotype (%) [2]: 9% and 5% | Population Mitochondria Different-Phenotype (%) [2]: 2% | Population Mitotic Cells (%) [2]: 61% and 50% | Population Normal (%) [2]: 100% | Population Pyknosed Nuclei (%) [2]: 22% and 13% | Population Tubulin-Different-Phenotype (%) [2]: 22% and 16% | Total Cell Count [2]: 213 and 202 | Population Apoptotic (%) [3]: 59% and 44% | Population Fragmented Nuclei (%) [3]: 19% and 15% | Population Healthy Nuclei (%) [3]: 61% and 68% | Population Hoechst High Intensity Objects (%) [3]: 0% | Population Membrane Permeable-Phenotype (%) [3]: 4% and 6% | Population Mitochondria Different-Phenotype (%) [3]: 1% and 2% | Population Mitotic Cells (%) [3]: 40% and 55% | Population Normal (%) [3]: 100% | Population Pyknosed Nuclei (%) [3]: 19% and 16% | Population Tubulin-Different-Phenotype (%) [3]: 12% and 10% | Total Cell Count [3]: 189 and 219 | Population Apoptotic (%) [4]: 46% and 65% | Population Fragmented Nuclei (%) [4]: 10% and 18% | Population Healthy Nuclei (%) [4]: 66% and 70% | Population Hoechst High Intensity Objects (%) [4]: 0% | Population Membrane Permeable-Phenotype (%) [4]: 6% and 4% | Population Mitochondria Different-Phenotype (%) [4]: 0% and 2% | Population Mitotic Cells (%) [4]: 53% and 34% | Population Normal (%) [4]: 100% | Population Pyknosed Nuclei (%) [4]: 22% and 11% | Population Tubulin-Different-Phenotype (%) [4]: 19% and 12% | Total Cell Count [4]: 215 and 203 | Population Apoptotic (%) [5]: 75% and 63% | Population Fragmented Nuclei (%) [5]: 13% and 16% | Population Healthy Nuclei (%) [5]: 69% and 74% | Population Hoechst High Intensity Objects (%) [5]: 0% | Population Membrane Permeable-Phenotype (%) [5]: 4% and 7% | Population Mitochondria Different-Phenotype (%) [5]: 0% | Population Mitotic Cells (%) [5]: 25% and 36% | Population Normal (%) [5]: 100% and 99% | Population Pyknosed Nuclei (%) [5]: 16% and 9% | Population Tubulin-Different-Phenotype (%) [5]: 4% and 6% | Total Cell Count [5]: 173 and 239 | Population Apoptotic (%) [6]: 66% | Population Fragmented Nuclei (%) [6]: 9% and 16% | Population Healthy Nuclei (%) [6]: 79% and 77% | Population Hoechst High Intensity Objects (%) [6]: 0% | Population Membrane Permeable-Phenotype (%) [6]: 9% and 1% | Population Mitochondria Different-Phenotype (%) [6]: 0% and 1% | Population Mitotic Cells (%) [6]: 33% | Population Normal (%) [6]: 100% | Population Pyknosed Nuclei (%) [6]: 10% and 6% | Population Tubulin-Different-Phenotype (%) [6]: 11% and 4% | Total Cell Count [6]: 221 and 197

CC(C)c1c(NC(=O)Nc2ccc(Cl)cc2)c(=O)n(-c2ccccc2)n1C
Population Apoptotic (%) [1]: 30% and 36% | Population Fragmented Nuclei (%) [1]: 9% and 13% | Population Healthy Nuclei (%) [1]: 77% and 68% | Population Hoechst High Intensity Objects (%) [1]: 0% | Population Membrane Permeable-Phenotype (%) [1]: 5% and 3% | Population Mitochondria Different-Phenotype (%) [1]: 0% | Population Mitotic Cells (%) [1]: 69% and 63% | Population Normal (%) [1]: 100% and 99% | Population Pyknosed Nuclei (%) [1]: 13% and 17% | Population Tubulin-Different-Phenotype (%) [1]: 11% and 7% | Total Cell Count [1]: 175 and 269 | Population Apoptotic (%) [2]: 34% and 46% | Population Fragmented Nuclei (%) [2]: 9% and 7% | Population Healthy Nuclei (%) [2]: 68% | Population Hoechst High Intensity Objects (%) [2]: 0% | Population Membrane Permeable-Phenotype (%) [2]: 2% and 11% | Population Mitochondria Different-Phenotype (%) [2]: 1% | Population Mitotic Cells (%) [2]: 65% and 53% | Population Normal (%) [2]: 99% and 100% | Population Pyknosed Nuclei (%) [2]: 21% and 24% | Population Tubulin-Different-Phenotype (%) [2]: 12% and 21% | Total Cell Count [2]: 122 and 191 | Population Apoptotic (%) [3]: 34% and 35% | Population Fragmented Nuclei (%) [3]: 10% and 14% | Population Healthy Nuclei (%) [3]: 75% and 71% | Population Hoechst High Intensity Objects (%) [3]: 0% | Population Membrane Permeable-Phenotype (%) [3]: 5% and 6% | Population Mitochondria Different-Phenotype (%) [3]: 0% and 1% | Population Mitotic Cells (%) [3]: 65% and 64% | Population Normal (%) [3]: 100% | Population Pyknosed Nuclei (%) [3]: 13% | Population Tubulin-Different-Phenotype (%) [3]: 14% and 5% | Total Cell Count [3]: 166 and 271 | Population Apoptotic (%) [4]: 48% and 35% | Population Fragmented Nuclei (%) [4]: 5% and 6% | Population Healthy Nuclei (%) [4]: 73% and 65% | Population Hoechst High Intensity Objects (%) [4]: 0% | Population Membrane Permeable-Phenotype (%) [4]: 7% and 6% | Population Mitochondria Different-Phenotype (%) [4]: 0% | Population Mitotic Cells (%) [4]: 52% and 64% | Population Normal (%) [4]: 100% | Population Pyknosed Nuclei (%) [4]: 20% and 27% | Population Tubulin-Different-Phenotype (%) [4]: 13% | Total Cell Count [4]: 123 and 204 | Population Apoptotic (%) [5]: 79% and 65% | Population Fragmented Nuclei (%) [5]: 14% and 17% | Population Healthy Nuclei (%) [5]: 71% and 74% | Population Hoechst High Intensity Objects (%) [5]: 0% | Population Membrane Permeable-Phenotype (%) [5]: 2% and 6% | Population Mitochondria Different-Phenotype (%) [5]: 0% | Population Mitotic Cells (%) [5]: 20% and 34% | Population Normal (%) [5]: 100% | Population Pyknosed Nuclei (%) [5]: 13% and 8% | Population Tubulin-Different-Phenotype (%) [5]: 8% and 4% | Total Cell Count [5]: 174 and 274 | Population Apoptotic (%) [6]: 53% and 47% | Population Fragmented Nuclei (%) [6]: 17% and 14% | Population Healthy Nuclei (%) [6]: 70% and 62% | Population Hoechst High Intensity Objects (%) [6]: 0% | Population Membrane Permeable-Phenotype (%) [6]: 8% and 10% | Population Mitochondria Different-Phenotype (%) [6]: 0% | Population Mitotic Cells (%) [6]: 46% and 52% | Population Normal (%) [6]: 100% and 99% | Population Pyknosed Nuclei (%) [6]: 11% and 23% | Population Tubulin-Different-Phenotype (%) [6]: 12% and 13% | Total Cell Count [6]: 134 and 222

Source: ChEMBL document CHEMBL5303300, “EUbOPEN Chemogenomics Library - Multiplex” (2023)
